Reference: ChEMBL document CHEMBL4052683, “The discovery of benzoxazine sulfonamide inhibitors of NaV1.7: Tools that bridge efficacy and target engagement” (Bioorg Med Chem Lett, 2017)
Activity calls are given as the source filed them. The calls are words filed in the database; no cut-off is given here.

What was measured:
[1] = target: Sodium channel protein type 5 subunit alpha (Homo sapiens, UniProt Q14524); test: Inhibition of human NaV1.5 expressed in […] cells at holding potential of -125 mV with test potentials to -10 mV by whole cell voltage clamp method; type: cell-based
Sequence of Sodium channel protein type 5 subunit alpha (Q14524 whole entry): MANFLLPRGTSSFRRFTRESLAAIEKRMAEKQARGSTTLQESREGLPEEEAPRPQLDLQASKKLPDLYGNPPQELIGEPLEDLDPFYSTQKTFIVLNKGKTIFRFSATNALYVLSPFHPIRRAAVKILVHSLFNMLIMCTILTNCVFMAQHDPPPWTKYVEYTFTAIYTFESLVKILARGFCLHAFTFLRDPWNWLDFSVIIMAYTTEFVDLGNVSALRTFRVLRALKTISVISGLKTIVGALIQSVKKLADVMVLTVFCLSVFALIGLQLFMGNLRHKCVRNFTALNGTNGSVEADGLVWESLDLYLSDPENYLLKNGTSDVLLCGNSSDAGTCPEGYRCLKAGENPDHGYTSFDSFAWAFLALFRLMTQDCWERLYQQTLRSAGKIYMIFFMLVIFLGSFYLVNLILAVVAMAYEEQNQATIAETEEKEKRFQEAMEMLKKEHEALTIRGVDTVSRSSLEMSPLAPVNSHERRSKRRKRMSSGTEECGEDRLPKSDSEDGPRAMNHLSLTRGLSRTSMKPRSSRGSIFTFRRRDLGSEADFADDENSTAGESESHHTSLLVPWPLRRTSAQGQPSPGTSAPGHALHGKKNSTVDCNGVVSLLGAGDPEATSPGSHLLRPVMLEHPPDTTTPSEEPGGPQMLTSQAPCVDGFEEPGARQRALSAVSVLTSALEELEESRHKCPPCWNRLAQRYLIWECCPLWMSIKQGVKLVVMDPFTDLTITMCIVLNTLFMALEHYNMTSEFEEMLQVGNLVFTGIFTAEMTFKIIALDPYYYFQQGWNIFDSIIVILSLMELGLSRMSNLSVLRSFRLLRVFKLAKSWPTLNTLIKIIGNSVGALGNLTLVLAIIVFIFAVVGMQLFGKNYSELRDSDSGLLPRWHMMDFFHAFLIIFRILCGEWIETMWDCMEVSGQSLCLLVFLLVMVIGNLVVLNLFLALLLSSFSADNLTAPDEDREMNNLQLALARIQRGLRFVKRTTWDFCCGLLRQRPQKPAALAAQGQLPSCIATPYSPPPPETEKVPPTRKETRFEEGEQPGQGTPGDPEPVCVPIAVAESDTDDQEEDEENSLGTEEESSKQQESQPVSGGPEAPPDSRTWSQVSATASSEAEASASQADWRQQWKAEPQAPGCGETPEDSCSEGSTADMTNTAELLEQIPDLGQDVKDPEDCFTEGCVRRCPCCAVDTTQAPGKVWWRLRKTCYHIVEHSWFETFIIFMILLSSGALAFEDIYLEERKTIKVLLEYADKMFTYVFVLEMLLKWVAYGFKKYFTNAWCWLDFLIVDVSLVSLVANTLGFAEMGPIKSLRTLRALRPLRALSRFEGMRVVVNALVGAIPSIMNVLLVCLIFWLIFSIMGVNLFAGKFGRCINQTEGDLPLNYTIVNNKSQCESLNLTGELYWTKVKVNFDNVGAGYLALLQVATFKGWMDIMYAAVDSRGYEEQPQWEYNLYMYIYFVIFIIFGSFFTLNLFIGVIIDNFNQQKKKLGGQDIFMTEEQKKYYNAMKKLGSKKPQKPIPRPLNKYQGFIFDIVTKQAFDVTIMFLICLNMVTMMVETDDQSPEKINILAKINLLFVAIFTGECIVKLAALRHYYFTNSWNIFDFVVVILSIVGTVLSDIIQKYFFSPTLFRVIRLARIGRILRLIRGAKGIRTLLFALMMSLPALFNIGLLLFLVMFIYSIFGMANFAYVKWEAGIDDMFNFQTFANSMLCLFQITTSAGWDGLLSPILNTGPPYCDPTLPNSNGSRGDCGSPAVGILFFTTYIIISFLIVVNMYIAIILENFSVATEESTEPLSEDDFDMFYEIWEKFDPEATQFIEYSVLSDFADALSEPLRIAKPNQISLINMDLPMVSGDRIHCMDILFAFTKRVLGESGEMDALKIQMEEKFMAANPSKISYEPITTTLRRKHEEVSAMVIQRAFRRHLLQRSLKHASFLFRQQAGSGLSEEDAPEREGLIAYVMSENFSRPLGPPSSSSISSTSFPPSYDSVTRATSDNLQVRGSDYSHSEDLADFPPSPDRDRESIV

Rattus norvegicus [2] = test: Unbound clearance in rat at 0.5 mg/kg, iv by LC-MS/MS method; type: ADME, organism-based; conditions: in vivo
Summary of the method: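 Male rats given 0.5 mg/kg intravenously as a solution in DMSO. Unbound clearance was calculated as rat clearance divided by unbound fraction, with unbound fraction determined by equilibrium dialysis.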

[3] = Inhibition of cynomolgus monkey NaV1.7 by whole cell voltage clamp method; conditions: Macaca fascicularis
Summary of the method: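 PatchXpress electrophysiology was run with a protocol giving about 20% channel inactivation. At least four concentrations at half-log spacing were applied one at a time, with washout, current recovery and holding voltage reset between each. Data were pooled from at least 10 cells, with 2–3 points per concentration, and fitted with a 4-parameter Hill curve to give one IC50.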

[4] = Protein binding in rat plasma at 5 uM by ultracentrifugation and LC-MS/MS method; type: ADME, cell-free; conditions: read-out: PPB (converted)
[5] = Protein binding in mouse plasma at 5 uM by ultracentrifugation and LC-MS/MS method; type: ADME, cell-free; conditions: read-out: PPB (converted)
[6] = AUC (infinity) in rat at 0.5 mg/kg, iv by LC-MS/MS method; type: ADME, organism-based; parameters: dose 0.5 mg/kg, time infinity, route intravenous; conditions: in vivo
Summary of the method: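 Male rats got 0.5 mg/kg IV as a DMSO solution. Unbound clearance was taken as rat clearance divided by the unbound fraction from equilibrium dialysis.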

[7] = AUC (infinity) in rat at 10 mg/kg, po by LC-MS/MS method; type: ADME, organism-based; parameters: dose 10 mg/kg, route oral, time infinity; conditions: in vivo
[8] = Volume of distribution in rat at 0.5 mg/kg, iv by LC-MS/MS method; type: ADME, organism-based; conditions: in vivo
[9] = Tmax in mouse at 30 mg/kg, po by LC-MS/MS method; type: ADME, organism-based; conditions: in vivo
Plasma [10] = test: Plasma concentration in Sprague-Dawley rat model of formalin-induced nociception behavior at 100 mg/kg, po; type: ADME, organism-based; conditions: in vivo
Summary of the method: (§1)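 Sprague Dawley rats got 10, 30 or 100 mg/kg PO in 30% (w/v) hydroxypropyl β-cyclodextrin, pH 10.0 with KOH. Total phase II formalin-induced flinches were counted. Morphine sulfate 2 mg/kg SC served as control. Unbound plasma levels were measured and compared with the rat NaV1.7 IC50.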

Plasma [11] = test: Plasma concentration in C57BL/6 mouse model of histamine-induced pruritus at 30 mg/kg, po; type: ADME, organism-based; conditions: in vivo
Summary of the method: (§2)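 Male C57BL/6 mice got 30, 60 or 100 mg/kg PO in 30% hydroxypropyl β-cyclodextrin, pH 10.0, 120 min before the test. Histamine (8.15mM) was given intradermally to the nape of the neck just before testing, and scratch bouts were counted over 0–30 min. Diphenhydramine 30 mg/kg PO in water, 90 min before, served as control. Unbound plasma concentrations were measured.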

[12] = Ratio of unbound plasma concentration in Sprague-Dawley rat model of formalin-induced nociception behavior at 30 mg/kg, po to IC50 for rat Nav1.7 by whole cell voltage clamp method
Summary of the method: (§3)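 Total phase II formalin-induced flinches were scored. Unbound plasma concentration was determined at each dose and related to the rat NaV1.7 IC50.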

[13] = Ratio of unbound plasma concentration in Sprague-Dawley rat model of formalin-induced nociception behavior at 100 mg/kg, po to IC50 for rat Nav1.7 by whole cell voltage clamp method; summary of the method: as §3
[14] = Ratio of unbound plasma concentration in C57BL/6 mouse model of formalin-induced nociception behavior at 30 mg/kg, po to IC50 for mouse Nav1.7 by whole cell voltage clamp method
Summary of the method: (§4)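 Male C57BL/6 mice got 30, 60 or 100 mg/kg PO in 30% (w/v) hydroxypropyl β-cyclodextrin in water, pH 10.0 with KOH. Formalin (2%) was injected subcutaneously into the dorsal hind paw, and total phase II paw licking and lifting were scored. Morphine sulfate 3 mg/kg SC served as control. Unbound plasma concentration was divided by the mouse NaV1.7 IC50.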

[15] = Ratio of unbound plasma concentration in C57BL/6 mouse model of formalin-induced nociception behavior at 60 mg/kg, po to IC50 for mouse Nav1.7 by whole cell voltage clamp method
Summary of the method: (§5)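 The formalin arm received 2% formalin subcutaneously into the dorsal hind paw, and total phase II licking and lifting was scored. The pruritus arm was dosed 120 min before histamine (8.15mM, intradermal, nape of neck), and scratch bouts were counted over 0-30 min. Unbound plasma concentration was determined at each dose.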

[16] = Ratio of unbound plasma concentration in C57BL/6 mouse model of formalin-induced nociception behavior at 100 mg/kg, po to IC50 for mouse Nav1.7 by whole cell voltage clamp method; summary of the method: as §4
[17] = Ratio of unbound plasma concentration in C57BL/6 mouse model of histamine-induced pruritus at 30 mg/kg, po to IC50 for mouse Nav1.7 by whole cell voltage clamp method; summary of the method: as §5
Rattus norvegicus [18] = test: Analgesic activity in Sprague-Dawley rat model of formalin-induced nociception behavior assessed as reduction in formalin-evoked paw flinching at 30 mg/kg, po; type: functional; summary of the method: as §1
Mus musculus [19] = test: Analgesic activity in C57BL/6 mouse model of formalin-induced nociception behavior assessed as reduction in formalin-evoked paw lifting/licking at 30 mg/kg, po; type: functional; summary of the method: as §4
Mus musculus [20] = test: Analgesic activity in C57BL/6 mouse model of formalin-induced nociception behavior assessed as reduction in formalin-evoked paw lifting/licking at 100 mg/kg, po; type: functional; summary of the method: as §4
Mus musculus [21] = test: Anti-pruritic activity in C57BL/6 mouse model of histamine-induced pruritus assessed as reduction in histamine-induced scratching at 30 mg/kg, po dosed 120 mins before test; type: functional; summary of the method: as §2
Mus musculus [22] = test: Anti-pruritic activity in C57BL/6 mouse model of histamine-induced pruritus assessed as reduction in histamine-induced scratching at 60 mg/kg, po dosed 120 mins before test; type: functional; summary of the method: as §2
Plasma [23] = test: Unbound plasma concentration in Sprague-Dawley rat model of formalin-induced nociception behavior at 30 mg/kg, po; type: ADME, organism-based; conditions: in vivo; summary of the method: as §3
Plasma [24] = test: Unbound plasma concentration in Sprague-Dawley rat model of formalin-induced nociception behavior at 100 mg/kg, po; type: ADME, organism-based; conditions: in vivo; summary of the method: as §3
Plasma [25] = test: Unbound plasma concentration in C57BL/6 mouse model of formalin-induced nociception behavior at 60 mg/kg, po; type: ADME, organism-based; conditions: in vivo; summary of the method: as §5
Plasma [26] = test: Unbound plasma concentration in C57BL/6 mouse model of formalin-induced nociception behavior at 100 mg/kg, po; type: ADME, organism-based; conditions: in vivo; summary of the method: as §5
Plasma [27] = test: Unbound plasma concentration in C57BL/6 mouse model of histamine-induced pruritus at 100 mg/kg, po; type: ADME, organism-based; conditions: in vivo; summary of the method: as §5
[28] = target: Histamine H1 receptor (Homo sapiens) (UniProt P35367); test: Displacement of [3H]pyrilamine from human recombinant histamine H1 receptor expressed in HEK293 cells at 10 uM by radioligand displacement assay; type: cell-based
Sequence of Histamine H1 receptor (Homo sapiens) (P35367 whole entry): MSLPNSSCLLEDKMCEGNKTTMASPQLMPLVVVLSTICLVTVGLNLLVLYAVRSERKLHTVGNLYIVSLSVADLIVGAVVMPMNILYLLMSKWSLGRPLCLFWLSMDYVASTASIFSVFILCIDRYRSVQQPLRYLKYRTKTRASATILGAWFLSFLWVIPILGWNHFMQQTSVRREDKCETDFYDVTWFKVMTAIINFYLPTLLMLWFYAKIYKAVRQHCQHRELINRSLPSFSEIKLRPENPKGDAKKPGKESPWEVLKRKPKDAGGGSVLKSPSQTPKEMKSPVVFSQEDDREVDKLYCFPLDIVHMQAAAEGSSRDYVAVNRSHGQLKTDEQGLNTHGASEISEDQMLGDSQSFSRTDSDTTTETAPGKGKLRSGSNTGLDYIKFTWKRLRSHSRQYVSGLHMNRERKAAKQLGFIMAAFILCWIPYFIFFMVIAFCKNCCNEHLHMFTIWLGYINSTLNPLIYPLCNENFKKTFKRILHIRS

[29] = target: Histamine H3 receptor (Homo sapiens) (UniProt Q9Y5N1); test: Displacement of [3H]N-alpha-Me-histamine from human recombinant histamine H3 receptor expressed in CHO cells at 10 uM by radioligand displacement assay; type: cell-based
Sequence of Histamine H3 receptor (Homo sapiens) (Q9Y5N1 whole entry): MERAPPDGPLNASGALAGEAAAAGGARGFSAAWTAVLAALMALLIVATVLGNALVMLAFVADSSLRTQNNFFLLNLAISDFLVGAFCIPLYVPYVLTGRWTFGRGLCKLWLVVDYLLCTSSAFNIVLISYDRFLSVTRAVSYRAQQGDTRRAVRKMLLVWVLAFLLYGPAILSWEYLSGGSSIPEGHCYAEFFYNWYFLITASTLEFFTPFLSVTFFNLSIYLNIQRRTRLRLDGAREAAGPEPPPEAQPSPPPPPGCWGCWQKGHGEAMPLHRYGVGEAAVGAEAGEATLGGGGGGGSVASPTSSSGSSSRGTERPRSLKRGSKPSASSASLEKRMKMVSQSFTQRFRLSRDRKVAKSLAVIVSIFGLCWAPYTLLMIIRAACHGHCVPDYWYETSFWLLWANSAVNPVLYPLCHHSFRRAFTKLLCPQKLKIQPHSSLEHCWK

[30] = Apparent permeability in MDCK vector control cells at 5 uM; conditions: dog

CL free (Rattus norvegicus [2]): 650 mL/min/kg
IC50 [3]: 370 nM
fraction unbound at 5 µM [4]: 0.015
fraction unbound at 5 µM [5]: 0.006
AUC(0-inf) [6]: 1.8 µM·h
AUC(0-inf) [7]: 20 µM·h
Vd [8]: 2.5 L/kg
Tmax [9]: 2 h
concentration (Plasma [10]): 11000 nM
concentration (Plasma [11]): 61000 nM
Cp(f) (Plasma [23]): 65 nM
Cp(f) (Plasma [24]): 180 nM
Cp(f) (Plasma [25]): 620 nM
Cp(f) (Plasma [26]): 920 nM
Cp(f) (Plasma [27]): 680 nM
inhibition [28]: inactive
inhibition [29]: inactive
Papp at 5 µM [30]: 19 ×10⁻⁶ cm/s
SMILES: N#Cc1cc(C(F)(F)F)ccc1N1CCOc2cc(S(=O)(=O)Nc3nccs3)c(F)cc21
IC50 [1]: 320 to 330 nM
Ratio [12]: 1.3
Ratio [13]: 3.6
Ratio [14]: 5
Ratio [15]: 10
Ratio [16]: 16
Ratio [17]: 6
MPE (Rattus norvegicus [18]): 39%
MPE (Mus musculus [19]): 5%
MPE (Mus musculus [20]): 77%
MPE (Mus musculus [21]): 37%
MPE (Mus musculus [22]): 71%
